Laboratory results reported in ChEMBL document CHEMBL1122744, “2-Chloroethyl (methylsulfonyl)methanesulfonate and related (methylsulfonyl)methanesulfonates. Antineoplastic activity in vivo” (J Med Chem, 1984).

Assays:
[1] = system: Mus musculus; test: Change in weight by day 5, obtained by subtracting treated groups of animals minus control groups of animals at dose 50 mg/kg in exp6; assay type: functional
In short: (§1)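 Mice were inoculated ip with 10^6 P388 leukemia cells on day 0 and weighed 19–22 g that day. Compound was given ip once daily on days 1–5, within about 5 min of preparing the solution or suspension, to groups of six (occasionally five). Thirty inoculated untreated mice served as controls. The value is the average weight change of treated mice minus that of controls on day 5.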

[2] = system: Mus musculus; test: Change in weight by day 5, obtained by subtracting treated groups of animals minus control groups of animals at dose 50 mg/kg in exp7; assay type: functional; in short: as §1
[3] = system: Mus musculus; test: Change in weight by day 5, obtained by subtracting treated groups of animals minus control groups of animals at dose 22 mg/kg in exp5; assay type: functional; in short: as §1
[4] = system: Mus musculus; test: Change in weight by day 5, obtained by subtracting treated groups of animals minus control groups of animals at dose 33 mg/kg in exp2.; assay type: functional; in short: as §1
[5] = system: Mus musculus; test: Change in weight by day 5, obtained by subtracting treated groups of animals minus control groups of animals at dose 50 mg/kg in exp2.; assay type: functional; in short: as §1
[6] = system: Mus musculus; test: Change in weight by day 5, obtained by subtracting treated groups of animals minus control groups of animals at dose 22 mg/kg in exp7; assay type: functional; in short: as §1
[7] = system: Mus musculus; test: Mortality by day 5 expressed as number of mice died to the total treated at dose 100 mg/kg in exp2; 1/5; assay type: ADME, organism-based; design: dose 100 mg/kg; settings: in vivo
[8] = system: Mus musculus; test: Mortality by day 5 expressed as number of mice died to the total treated at dose 100 mg/kg in exp8*-Mortality was 3/6 by day 6; 2/6; assay type: ADME, organism-based; design: dose 100 mg/kg; settings: in vivo
[9] = system: Mus musculus; test: Median survival time of the treated control groups, in which there are no 30-day survivors at dose 22 mg/kg in exp3; assay type: functional
[10] = system: Mus musculus; test: Median survival time of the treated control groups, in which there are no 30-day survivors at dose 22 mg/kg in exp5; assay type: functional
[11] = system: Mus musculus; test: Mortality by day 5 expressed as number of mice died to the total treated at dose 15 mg/kg in exp3; 0/5; assay type: ADME, organism-based; design: dose 15 mg/kg; settings: in vivo
[12] = system: Mus musculus; test: Median survival time of the treated control groups, in which there are no 30-day survivors at dose 100 mg/kg in exp2; assay type: functional
[13] = system: Mus musculus; test: Median survival time of the treated control groups, in which there are no 30-day survivors at dose 100 mg/kg in exp8; assay type: functional
[14] = system: Mus musculus; test: Median survival time of the treated control groups, in which there are no 30-day survivors at dose 22 mg/kg in exp7; assay type: functional
[15] = system: Mus musculus; test: Mortality by day 5 expressed as number of mice died to the total treated at dose 50 mg/kg in exp8; 0/6; assay type: ADME, organism-based; design: dose 50 mg/kg; settings: in vivo
[16] = system: Mus musculus; test: Mortality by day 5 expressed as number of mice died to the total treated at dose 200 mg/kg in exp1; 5/6; assay type: ADME, organism-based; design: dose 200 mg/kg; settings: in vivo
[17] = system: Mus musculus; test: Mortality by day 5 expressed as number of mice died to the total treated at dose 22 mg/kg in exp7; 0/6; assay type: ADME, organism-based; design: dose 22 mg/kg; settings: in vivo
[18] = system: Mus musculus; test: Mortality by day 5 expressed as number of mice died to the total treated at dose 33 mg/kg in exp5; 0/6; assay type: ADME, organism-based; design: dose 33 mg/kg; settings: in vivo
[19] = system: Mus musculus; test: Mortality by day 5 expressed as number of mice died to the total treated at dose 50 mg/kg in exp1; 0/5; assay type: ADME, organism-based; design: dose 50 mg/kg; settings: in vivo
[20] = system: Mus musculus; test: Median survival time of the untreated control groups, in which there are no 30-day survivors at dose 22 mg/kg in exp5; assay type: functional
[21] = system: Mus musculus; test: Mortality by day 5 expressed as number of mice died to the total treated at dose 50 mg/kg in exp6; 0/6; assay type: ADME, organism-based; design: dose 50 mg/kg; settings: in vivo
[22] = system: Mus musculus; test: Median survival time of the treated control groups, in which there are no 30-day survivors at dose 33 mg/kg in exp5; assay type: functional
[23] = system: Mus musculus; test: Median survival time of the untreated control groups, in which there are no 30-day survivors at dose 50 mg/kg in exp6; assay type: functional
[24] = system: Mus musculus; test: Median survival time of the untreated control groups, in which there are no 30-day survivors at dose 33 mg/kg in exp2; assay type: functional
[25] = system: Mus musculus; test: Median survival time of the untreated control groups, in which there are no 30-day survivors at dose 33 mg/kg in exp4; assay type: functional
[26] = system: Mus musculus; test: Median survival time of the untreated control groups, in which there are no 30-day survivors at dose 33 mg/kg in exp5; assay type: functional
[27] = system: Mus musculus; test: Median survival time of the treated control groups, in which there are no 30-day survivors at dose 50 mg/kg in exp6; assay type: functional
[28] = system: Mus musculus; test: Median survival time of the treated control groups, in which there are no 30-day survivors at dose 75 mg/kg in exp2; assay type: functional
[29] = system: Mus musculus; test: Median survival time of the untreated control groups, in which there are no 30-day survivors at dose 22 mg/kg in exp3; assay type: functional
[30] = Ratio of median survival times for non-survivors at dose 50 mg/kg in exp2; assay type: functional
In short: (§2)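 Mice were inoculated ip with 10^6 P388 leukemia cells on day 0. Groups of six (occasionally five) were dosed ip qd on days 1–5 with fresh suspensions; 30 mice served as untreated controls. Deaths were recorded daily up to day 60. T/C% compares the median survival of treated non-survivors (<60 days) with the control median. Medians used grouped data when there were no 30-day survivors, otherwise ungrouped data. t = toxic.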

[31] = Ratio of number of 30-day survivors to the total treated mice at dose 33 mg/kg in exp4; 1/6; assay type: functional
[32] = Ratio of number of 60-day survivors to the total treated mice at dose 33 mg/kg in exp4; 0/6; assay type: functional
[33] = Ratio of number of 60-day survivors to the total treated mice at dose 50 mg/kg in exp8; 2/6; assay type: functional
[34] = Ratio of median survival times for non-survivors at dose 100 mg/kg in exp2; assay type: functional; in short: as §2
[35] = Ratio of median survival times for non-survivors at dose 100 mg/kg in exp8*-toxic; assay type: functional; in short: as §2
[36] = Ratio of median survival times for non-survivors at dose 150 mg/kg in exp2; t= toxic; assay type: ADME, organism-based; design: dose 150 mg/kg; settings: in vivo; in short: as §2
[37] = Ratio of median survival times for non-survivors at dose 100 mg/kg in exp1; assay type: functional; design: unit: %; in short: as §2
[38] = Ratio of median survival times for non-survivors at dose 22 mg/kg in exp3; assay type: functional; in short: as §2
[39] = Ratio of median survival times for non-survivors at dose 33 mg/kg in exp2; assay type: functional
[40] = system: Mus musculus; test: Median survival time of the untreated control groups, in which there are no 30-day survivors at dose 50 mg/kg in exp7; assay type: functional
[41] = system: Mus musculus; test: Mortality by day 5 expressed as number of mice died to the total treated at dose 33 mg/kg in exp2; 0/5; assay type: ADME, organism-based; design: dose 33 mg/kg; settings: in vivo
[42] = Number of 30-day survivors at dose 50 mg/kg in exp7*-one death on 6th day, one death on 27th day & four 30 day survivors; 4/6
[43] = system: Mus musculus; test: Change in weight by day 5, obtained by subtracting treated groups of animals minus control groups of animals at dose 22 mg/kg in exp4.

For `CS(=O)(=O)CS(=O)(=O)OCCCl`, the Change in weight [1] was -3.1, the Change in weight [2] was -3 and the Change in weight [3] was -1.3. The Change in weight [4] was -2.5, the Change in weight [5] was -3.4 and the Change in weight [6] was -2.2. The Mortality [7] was 1, the Mortality [8] was 2 and the Median survival time [9] was 18.5. The Median survival time [10] was 19.4, the Mortality [11] was 0 and the Median survival time [12] was 22.5. For the same molecule, the Median survival time [13] was 6, the Median survival time [14] was 18 and the Mortality [15] was 0. It also gave a Mortality [16] of 5, a Mortality [17] of 0 and a Mortality [18] of 0. The Mortality [19] was 0, the Median survival time [20] was 12 and the Mortality [21] was 0. The Median survival time [22] was 25.7, the Median survival time [23] was 13 and the Median survival time [24] was 11.2. The Median survival time [25] was 10.5, the Median survival time [26] was 12 and the Median survival time [27] was 43.5. The Median survival time [28] was 17.5, the Median survival time [29] was 11.1 and the Ratio [30] was 241. For the same molecule, the Ratio [31] was 1, the Ratio [32] was 0 and the Ratio [33] was 2. For the same molecule, the Ratio [34] was 200, the Ratio [35] was 55 and the Ratio [36] was “Toxic”. For the same molecule, the Ratio [37] was 151, the Ratio [38] was 166 and the Ratio [39] was 209. The Median survival time [40] was 13, the Mortality [41] was 0 and the 30-day survivors [42] was 4. The Change in weight [43] was -1.2.
